High-throughput results (PubChem)
S1P4 antagonist = blocks the human S1P4 receptor; O95977; S1P4-expressing cells, antagonist mode, reporter read-out; inhibition, % at 4.98 µM; hit rate 0.26% among 220,000; AID 1510; in the data active = inhibition above about 29%;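 note: 0% = wells stimulated with agonist and 100% = vehicle wells without agonist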
Target sequence (O95977 whole entry, looked up): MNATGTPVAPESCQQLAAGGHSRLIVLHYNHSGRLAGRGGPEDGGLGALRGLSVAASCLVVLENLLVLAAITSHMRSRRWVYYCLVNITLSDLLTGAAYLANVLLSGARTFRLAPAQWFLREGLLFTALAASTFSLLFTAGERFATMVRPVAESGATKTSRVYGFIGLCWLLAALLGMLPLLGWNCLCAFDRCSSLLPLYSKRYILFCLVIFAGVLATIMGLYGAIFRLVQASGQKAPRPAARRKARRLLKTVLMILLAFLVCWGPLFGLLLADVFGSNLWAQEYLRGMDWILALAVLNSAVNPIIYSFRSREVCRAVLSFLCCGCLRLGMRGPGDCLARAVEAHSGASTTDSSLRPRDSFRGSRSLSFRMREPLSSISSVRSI
Hsp70 act = switches on Hsp70 transcription | HeLa Hsp70 promoter luciferase reporter, luminescence; scaled: vehicle 0, proteasome-inhibitor control 100% | activation, % at 10 µM | hit rate 0.04% among 200,000;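 active = activation above the mean across all tested compounds plus 3 SD, cutoff set per campaign, cut at about 5.5% in these data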;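 note: 100% = MG132 at 30 µM as the positive control and 0% = DMSO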
S1P4 ag = human S1P4 receptor agonism. hit rate 0.35% among 220,000. activation, % at 4.98 µM. S1P4-expressing cell line, agonist reporter assay; in the data active = activation above about 11%;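 note: 0% = DMSO vehicle and 100% = reference agonist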
Mdm2 ligase inh = Mdm2 E3 ligase (human) inhibition; cell-based MDM2 ubiquitination luciferase reporter, 2 h; 0 = plate control, 100 = twice control, blank-subtracted; signal enhancement, % at 5 µM; Q00987; hit rate 0.11% among 210,000;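 active = signal enhancement of 30% or more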;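 note: luminescence tracks abundance of the self-degrading MDM2-luciferase fusion protein; higher signal means inhibition of MDM2 E3 ligase activity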
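System: stable MDM2–luciferase fusion reporter cells / Input: 2000 cells seeded into each well / Schedule: 4 h settle plus 2 h compound, 37 °C / Compound: single-point 5 µM / Buffer or medium: cells held in DMEM / Benchmarks: control and blank well means / Evaluation: percent signal gain over controls, blank-subtracted / Measured by: luciferase luminescence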
S1P3 antagonist = blocks the human S1P3 receptor | AID 485 | hit rate 0.27% among 170,000 | CHO S1P3 NFAT-BLA reporter, FRET fluorescence, antagonist mode | inhibition, % at 4.98 µM;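 active = inhibition above the plate cutoff, the mean inhibition of test wells on that plate plus 3 SD, cut at about 28% in these data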;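 note: cells challenged with S1P at its EC80 of 0.8 µM; blue over green emission ratio from cleaved BLA substrate after 4 h stimulation; 0% = S1P-stimulated wells and 100% = unstimulated DMSO-only wells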
Dynein transport = dynein cargo transport inhibition | AID 1381 | hit rate 0.47% among 220,000 | 3617.4 mouse cells, GR-EGFP nuclear translocation imaging; test concentration mostly 20 µM; stimulated with dexamethasone, 1 µM; active compounds read low | z-score, hits read low;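 active = plate z-score of nuclear minus cytoplasmic receptor signal below a set negative limit, without overly bright fluorescence or cell loss, cut at about -3.5 in these data, passing the limit was not always enough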;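 note: z-score of nuclear minus cytoplasmic ring GR-EGFP intensity difference per well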
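Buffer or medium: tetracycline-free induction medium containing charcoal-stripped FBS / Reagent: dexamethasone agonist, 1.0 µM final, for 30 min / Technique: automated 10x imaging of fixed Hoechst-stained cells / Times: induction 48 h, compound 1 h, agonist 30 min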
S1P4 ag conf = confirmation of human S1P4 receptor agonists; hit rate 7% among 740; S1P4 agonist cell-based reporter assay; activation, % at 4.98 µM; shares compounds with S1P4 ag; in the data active = activation above about 12%;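 note: 0% = vehicle and 100% = full reference agonist response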
S1P1 agonist = human S1P1 agonism as S1P4 agonist counter-screen. shares compounds with S1P4 ag. S1P1 agonist cell-based assay, activation. activation, % at 4.98 µM. hit rate 4% among 740. AID 1563; in the data active = activation above about 21%;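 note: 0% = vehicle wells and 100% = reference agonist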
An asterisk follows results filed as active; . = no result given. Shown are actives, neighbours in structure and some others; about 1.3% of the full set was active somewhere.

SMILES	S1P4 antagonist	Hsp70 act	S1P4 ag	Mdm2 ligase inh	S1P3 antagonist	Dynein transport	S1P4 ag conf	S1P1 agonist
NS(=O)(=O)c1ccc(NC(=O)C(=O)NCCC(=O)O)cc1	1	.	1	-13	-4	-0.041	.	.
COc1ccccc1C1CN(c2ccccc2)N=C1c1cccs1 (stereo not given)	0	0	1	-2	.	0.72	.	.
CCn1c(=O)c2cc(C(=O)N(C)c3ccc(OC)cc3OC)sc2c2ccccc21	-3	.	-1	-15	13	0.087	.	.
CC(C)Cn1c(C(C)C)nc([N+](=O)[O-])c1Sc1ccc(Cl)cn1	11	0	-2	3	.	-0.013	.	.
Cc1cccc(NC(=O)CSc2cc(C)c(C#N)c3nc4ccccc4n23)c1	-10	.	0	.	-4	-2.1	.	.
COc1ccc(C2CC(=O)C(C3NCCc4ccccc43)=C(O)C2n2cncn2)cc1 (stereo not given)	-14	0	2	-7	-3	-0.2	.	.
O=C(NCc1ccccc1)C(c1ccc(F)cc1)N(Cc1ccco1)C(=O)c1ccccn1 (stereo not given)	-4	0	40*	-11	.	-0.29	-3	-3
Cc1ccc(-n2nnnc2-c2ccccc2)cc1	-7	0	0	-11	-10	0.24	.	.
CCCc1ccc(OCC(=O)Nc2cc(S(=O)(=O)CC)ccc2O)cc1	-20	0	12*	4	2	-0.78	-1	2
COc1cccc(C2CN(c3ccc(F)cc3F)N=C2c2cccs2)c1OC (stereo not given)	-11	0	25*	.	.	-0.16	15*	43*
O=C1OCC/C1=C\c1ccc(O)cc1	10	.	1	-7	0	-0.95	.	.
Cn1ccc(NC(=O)Nc2cccc([N+](=O)[O-])c2)n1	-15	0	0	-7	-23	1.1	.	.
c1ccc2c(N3CCCCC3)nc(N3CCOCC3)nc2c1	-3	0	1	-10	11	2.1	.	.
Cc1nn(-c2ccccc2)c(Cl)c1/C=N/NS(=O)(=O)c1ccc(Br)cc1	2	0	51*	-7	-13	-0.83	-2	-6
Cc1cc(NC(=O)C2C3C(=O)N(Cc4ccc(Cl)cc4)C(C(=O)NCc4ccccc4)C34C=CC2(C)O4)no1 (stereo not given)	-15	0	18*	-2	.	-0.057	-2	-6
Cc1ccc2[nH]c(=O)c3cc(C(=O)N(C)c4ccccc4C)sc3c2c1	3	.	1	-12	-7	1.6	.	.
Cc1cccc(C(=O)NNc2ncnc3c2cnn3C)c1	-8	0	15*	-10	-15	-0.25	-2	3
Cc1cc(S(=O)(=O)NCc2cccnc2)ccc1-n1cnnn1	-2	0	-1	-7	-30	-0.97	.	.
COc1ccc(CCNC(=O)CC2Nc3cc(C)c(C)cc3NC2=O)cc1OC (stereo not given)	2	1	-1	-11	7	1.1	.	.
COCCNC(=S)Nc1ccc2nsnc2c1	-9	0	12*	3	-21	-0.12	-2	-6
Cc1ccc(S(=O)(=O)NCCNC(=O)c2ccccc2)cc1	-3	0	-1	-7	-19	1.2	.	.
C(=C\c1nccc2c1[nH]c1ccccc12)/c1ccccc1	1	.	11*	-3	4	-0.39	1	5
COCCSc1nc(N)c(NC(=O)c2ccc(OC)cc2)c(=O)[nH]1	-7	0	12*	3	-13	0.077	-2	-4
COc1ccc(SCC(=O)Nc2ccccc2Cl)cc1	-4	0	114*	-6	-8	-0.67	-1	-5
CCN1CCN(c2cc(C)c3cc(NC(=O)c4cccc(OC)c4)ccc3n2)CC1	9	.	3	.	-3	-0.18	.	.
SMILES	S1P4 antagonist	Hsp70 act	S1P4 ag	Mdm2 ligase inh	S1P3 antagonist	Dynein transport	S1P4 ag conf	S1P1 agonist
CCc1cc(=O)oc2c(CN3CCN(C)CC3)c(O)c(Cl)cc12	-14	-1	11*	3	.	1.9	1	-2
CN(C)c1oc(-c2ccccc2)nc1C#N	-6	0	0	-5	.	-0.94	.	.
CCN(CC)c1ccc(NC(=S)NCC2CCCO2)cc1 (stereo not given)	-6	0	-2	-7	0	-0.019	.	.
CCN1CCCC(OC(=O)c2cc(-c3ccccc3Cl)nc3ccccc23)C1 (stereo not given)	-10	0	0	-7	-9	1.4	.	.
CC(C)CC(=O)NC(c1ccccc1Cl)c1c(O)ccc2ccccc12 (stereo not given)	-8	0	13*	-5	3	0.89	-1	0
CCOCCN(C(=O)COC)c1cccc(OC)c1	-22	0	26*	-10	.	-0.018	-1	-2
Cc1ccc2cc(CCNC(=O)c3ccc4c(c3)OCO4)c(=O)[nH]c2c1C	-9	0	0	0	.	-0.93	.	.
COc1ccc2occ(C(=O)c3cccs3)c2c1	-8	0	166*	-12	.	-0.022	-1	3
O=C(COC(=O)c1cccc(C(F)(F)F)c1)NCc1ccccc1	-1	0	23*	1	-10	1.5	-1	7
Cc1ccc(S(=O)(=O)n2nccc2-c2c(-c3ccc(Cl)cc3)noc2C)cc1	1	.	0	-11	6	-0.53	.	.
CCOC(=O)COc1cc([N+](=O)[O-])cc2cccnc12	9	-1	1	-14	-16	0.74	.	.
CC(=O)NCCc1nc2ccccc2n1CCc1ccccc1	-9	-1	0	-8	-11	-0.93	.	.
O=C(CN1CCC(Cc2ccccc2)CC1)Nc1ccc2c(c1)OCCO2	-5	0	413*	.	.	-0.55	-2	-9
O=C(NC1CCN(Cc2ccccc2)CC1)c1cccc(S(=O)(=O)Nc2cc(C(F)(F)F)ccc2Cl)c1	-24	0	25*	-2	-4	-0.22	-2	-2
Cc1ncc([N+](=O)[O-])n1CC(=O)NCCc1ccccc1	3	0	16*	-19	-15	-0.78	-1	-1
CCCCNC(=O)CC1S/C(=N/N=C/c2ccc(OC)cc2)NC1=O (stereo not given)	-5	0	12*	-11	-14	-0.96	-2	3
